Screening results as filed in PubChem BioAssay.
Sampled rows, rich in hits. Any-hit rate of the full collection: about 11%.
S1P1 ag-PAM – S1P1 (human) agonism or agonism potentiation | activation, % at 9.5 µM | S1P1 CRE-bla cells, forskolin, beta-lactamase FRET, potentiator mode; S1P1 agonist co-added at EC20, 2 nM; 100% = saturating reference agonist, 0% = basal | hit rate 0.57% among 56,000 | P21453;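 active = activation above a cutoff set at the mean activation of all tested compounds plus 3 SD, cut at about 54% in these data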;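 note: forskolin at 4 µM as EC80 and the EC20 agonist is SEW2871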
D1 allo mod – D1 dopamine receptor (human) allosteric modulation; P21728; HEK293 D1, CRE-luciferase, dopamine EC30 potentiation; actives deviate in either direction; B-score at 10 µM; hit rate 5.9% among 58,000;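 active = luminescence count or its row- and column-corrected plate score outside the 99.7% band of the plate's sample wells, on either side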
M1 antag – antagonists of rat M1 muscarinic receptor; AID 628; B-score at 10 µM; hit rate 3.4% among 64,000; CHO-M1 cells, Fluo-4 calcium, ACh EC80 antagonist mode; hits give low values; P08482;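 active = calcium fluorescence response, raw or row-and-column corrected B-score, differing from the plate sample mean either way at a set confidence level, mostly lower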
Target sequence (P08482 whole entry, looked up): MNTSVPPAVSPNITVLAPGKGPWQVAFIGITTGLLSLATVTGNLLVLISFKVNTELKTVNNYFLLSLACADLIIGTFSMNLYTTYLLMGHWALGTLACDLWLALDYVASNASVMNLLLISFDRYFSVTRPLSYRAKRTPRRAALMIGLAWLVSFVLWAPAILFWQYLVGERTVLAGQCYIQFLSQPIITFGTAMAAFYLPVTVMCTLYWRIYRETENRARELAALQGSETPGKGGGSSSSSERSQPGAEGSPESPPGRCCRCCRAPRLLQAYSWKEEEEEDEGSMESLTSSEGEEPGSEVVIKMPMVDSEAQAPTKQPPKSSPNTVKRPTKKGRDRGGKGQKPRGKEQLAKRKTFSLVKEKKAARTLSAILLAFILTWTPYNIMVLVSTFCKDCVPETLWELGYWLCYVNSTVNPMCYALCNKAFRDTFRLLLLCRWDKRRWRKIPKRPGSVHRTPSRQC
TNAP act mid DEA – activators of human TNAP at intermediate phosphate acceptor. AID 813. 64,000 tested, under 10 active. purified TNAP, CDP-star luminescence, 100 mM DEA, 30 min; hits give high values; scale: 0 levamisole-inhibited, 1 vehicle-only enzyme. activation factor at 20 µM;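 active = activation factor of at least 2 at 20 µM, relative to controls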
S1P3 agonist – S1P3 (human) receptor agonism; hit rate 0.1% among 60,000; activation, % at 4.5 µM; Q99500; S1P3 NFAT-BLA reporter cells, FRET ratio; relative to 1 µM S1P, basal subtracted;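 active = activation above the screen-wide mean plus 3 SD, cut at about 4.5% in these data, passing the limit was not always enough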
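Benchmarks: high control 1 µM S1P / System: stable CHO line with human S1P3, Gα16, NFAT-BLA reporter / Dosing: single compound concentration, 4.5 µM final / Timing: 4 h compound at 37 °C, 2 h substrate at RT / Measured by: FRET β-lactamase substrate fluorescence, excitation 405 nm, 460/535 nm emission ratio, background-subtracted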
M1 ag – agonists of M1 muscarinic receptor; CHO-M1 cells, Fluo-4 calcium fluorescence, agonist mode; hits give high values; B-score at 10 µM; hit rate 3% among 64,000; AID 626;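 active = fluorescence rise, raw or as B-score row- and column-corrected plate score, outside the 99.7% band of its plate's samples, either direction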
D1 PAM confirm – D1 receptor (human) allosteric modulation, confirmed. luminescence at 10 µM. HEK293 D1 CRE-luciferase, dopamine EC30 potentiation; hits give high values. shares compounds with D1 allo mod. hit rate 88% among 2,200;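 active = luminescence in either of two replicates above the same-plate mean plus 3 SD of the low-dose dopamine control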
D1 no dopamine – secondary test of D1 modulators: activity without dopamine. shares compounds with D1 allo mod. HEK293 D1 CRE-luciferase, luminescence, no dopamine; hits give high values. luminescence at 10 µM. hit rate 0.8% among 1,900. AID 646; in the data active = luminescence above about 3900
Isoprot counter – alters isoproterenol CRE-luciferase response in HEK293 cells. shares compounds with D1 allo mod. HEK293 D1 CRE-luciferase, isoproterenol EC30 counter-screen; hits give high values. luminescence at 10 µM. hit rate 63% among 2,200. AID 647;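 active = luminescence in either replicate above plate mean of wells with a partly effective reference agonist dose plus 3 SD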;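 note: isoproterenol raises cAMP through native beta-adrenoceptor Gs so signal bypasses D1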
Of the large screens only hits and unclear results are named; the others gave an inactive call (follow-up assays come after a bar, where shown).

CCCCOC(=O)n1c(SCC(=O)N(CC)CC)nc2ccccc21	none
COc1ccc(CNC(=O)c2csnn2)cc1	none
CCn1cc(C2=NOC(C(=O)Nc3ccc4c(c3)OCO4)C2)c(C)n1 (stereo not given)	D1 allo mod 6.61 | D1 PAM confirm 8608 | D1 no dopamine inactive | Isoprot counter 3452
O=c1[nH]c2ccsc2c(=O)n1-c1ccc(F)c(Cl)c1	D1 allo mod 8.3 (no result: S1P1 ag-PAM, S1P3 agonist) | D1 PAM confirm 14224 | D1 no dopamine inactive | Isoprot counter 4320
Fc1cccc(Nc2cc(-n3cccn3)ncn2)c1	D1 allo mod 8.5 | D1 PAM confirm 8308 | D1 no dopamine inactive | Isoprot counter 3628
CSC1=NCCN1C(=O)c1ccc(Br)o1	D1 allo mod 5.72 | D1 PAM confirm 11560 | D1 no dopamine inactive | Isoprot counter inactive
CCOC(=O)c1[nH]c2ccc(F)cc2c1NC(=O)CN1CCc2cc(OC)c(OC)cc2C1	D1 allo mod 1.72 | D1 PAM confirm 9280 | D1 no dopamine inactive | Isoprot counter 4108
CN(C)S(=O)(=O)c1ccc2c(c1)c(=O)c(C(=O)N1CCOCC1)cn2C	none
CCOC(=O)C(Oc1ccc(=O)n(-c2ccccc2)n1)C(C)=O (stereo not given)	none
NC(=O)C1CCN(C(=O)c2cc(S(=O)(=O)N3CCOCC3)c(Cl)cc2Cl)CC1	none
Cc1nc2cccc(C(=O)NC3CCCCC3)c2o1	D1 allo mod 14 | D1 PAM confirm 19668 | Isoprot counter 3692
CCOC(=O)c1c(N)n[nH]c1-c1ccc(OC)cc1	D1 allo mod 9 | D1 PAM confirm 16256 | Isoprot counter 3172
Cc1sc(NC(=O)c2oc3ccccc3c2C)c(C#N)c1C	none
COc1ccc(Cc2noc(-c3ccc(OC)c(OC)c3)n2)cc1OC	D1 allo mod 12 | D1 PAM confirm 10328 | D1 no dopamine inactive | Isoprot counter 5344
O=C(COc1ncnc2sccc12)N1CCc2ccccc2C1	none (no result: D1 allo mod)
COc1ccc(Cn2c3nc4ccccc4nc3c3c(=O)n(Cc4ccco4)c(C)nc32)cc1	none
CC(=O)Nc1cc(NC(C)=O)cc(C(=O)NC(C)(C)C)c1	none
CCOC(=O)c1c(NC(=O)CN(CC)CC)sc2c1CCN(C(=O)OCC)C2	D1 allo mod 6.1 (no result: M1 antag, M1 ag) | D1 PAM confirm 8852 | D1 no dopamine inactive | Isoprot counter 3320
O=c1[nH]c2ccsc2c(=O)n1-c1ccc(F)cc1	none (no result: S1P1 ag-PAM, S1P3 agonist)
Cc1ccc(C2C3=C(CC(C)(C)CC3=O)N(CCN3CCOCC3)C3=C2C(=O)CC(C)(C)C3)cc1	none (no result: M1 antag, M1 ag)
CCOC(=O)c1c(NC(=O)CN2CCCCC2)sc2c1CCN(C(=O)OCC)C2	D1 allo mod 3.7 | D1 PAM confirm 7072 | Isoprot counter 2824
O=C(Cn1ccccc1=O)c1cccs1	none
COC(=O)CCN(C(=O)C1C2CC3CC(C2)CC1C3)c1ccccn1 (stereo not given)	none
CCSc1nnc(NC(=O)c2nn(C(C)C)c(=O)c3ccccc23)s1	none
CCc1nc2ccccc2c(C(=O)OCC(=O)NCc2ccco2)c1C	D1 allo mod 4.4 | D1 PAM confirm 8196 | D1 no dopamine inactive | Isoprot counter inactive
Cn1c(=O)c2c(nc(SCCCO)n2Cc2ccccc2Cl)n(C)c1=O	D1 allo mod 3.87 | D1 PAM confirm 6636 | D1 no dopamine inactive | Isoprot counter inactive
Cn1c(=O)c2c(-c3ccccc3)n(N3CCOCC3)cc2n(C)c1=O	D1 allo mod 3.3 | D1 PAM confirm 6320 | D1 no dopamine inactive | Isoprot counter inactive
CN(C(=O)c1cc2n(n1)C(C(F)(F)F)CC(c1ccco1)N2)c1ccc(OC(F)(F)F)cc1 (stereo not given)	none
